Reference: ChEMBL document CHEMBL4339195, “Di-aryl Sulfonamide Motif Adds π-Stacking Bulk in Negative Allosteric Modulators of the NMDA Receptor” (ACS Med Chem Lett, 2019)

What was measured:
[1] = target: Glutamate NMDA receptor; Grin1/Grin2c (Rattus norvegicus) (UniProt P35439+Q00961); assay: Negative allosteric modulation of recombinant rat GluN1/GluN2C expressed in Xenopus laevis oocytes assessed as inhibition of glutamate/glycine-induced current response at 30 uM at -40 mV holding potential by two-electrode voltage clamp method relative to glutamate/glycine; format: cell-based; conditions: values are per cent of control
Outline: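 Oocytes recorded while the drug is co-applied with a maximally effective 100 µM glutamate plus 30 µM glycine. Response is expressed as percent of the glutamate/glycine control. IC50 comes from a Hill fit to the average composite concentration-response curve. 8-16 oocytes from 2-3 frogs per compound and receptor.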

[2] = target: Glutamate NMDA receptor; Grin1/Grin2b (Rattus norvegicus) (UniProt P35439+Q00960); assay: Negative allosteric modulation of recombinant rat GluN1/GluN2B expressed in Xenopus laevis oocytes assessed as inhibition of glutamate/glycine-induced current response at 30 uM at -40 mV holding potential by two-electrode voltage clamp method relative to glutamate/glycine; format: cell-based
Outline: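 Oocyte voltage clamp at -40 mV. Drug co-applied with 100 µM glutamate plus 30 µM glycine; response given as percent of the average of control and recovery currents to agonist alone.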

[3] = target: Glutamate receptor 1 (Rattus norvegicus) (UniProt P19490); assay: Negative allosteric modulation of recombinant rat GluA1 expressed in Xenopus laevis oocytes assessed as inhibition of glutamate-induced current response at 30 uM at -40 mV holding potential by two-electrode voltage clamp method relative to glutamate alone; format: cell-based
Outline: (§1)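 Oocyte two-electrode voltage clamp at -40 mV holding. Test compound co-applied with agonist; response given as percent of the mean of control and recovery currents to agonist alone. Agonists: 100 µM glutamate (AMPA, kainate), 100 µM GABA (GABA receptors), 100 µM glycine (glycine receptor), 100 µM serotonin (5-HT3A), 9 µM ATP (P2X), 1 µM acetylcholine (nicotinic).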

[4] = tested on: Glutamate receptor 3 (Homo sapiens), P42263 [L513Y]; assay: Negative allosteric modulation of human GluA3 L513Y mutant expressed in Xenopus laevis oocytes assessed as inhibition of glutamate-induced current response at 30 uM at -40 mV holding potential by two-electrode voltage clamp method relative to glutamate alone; format: cell-based; outline: as §1
[5] = target: T1, 5-hydroxytryptamine receptor 3A (Rattus norvegicus) (UniProt P35563); assay: Negative allosteric modulation of rat 5HT3A expressed in Xenopus laevis oocytes assessed as inhibition of serotonin-induced current response at 30 uM at -40 mV holding potential by two-electrode voltage clamp method relative to serotonin alone; format: cell-based; outline: as §1
T1 sequence (whole entry): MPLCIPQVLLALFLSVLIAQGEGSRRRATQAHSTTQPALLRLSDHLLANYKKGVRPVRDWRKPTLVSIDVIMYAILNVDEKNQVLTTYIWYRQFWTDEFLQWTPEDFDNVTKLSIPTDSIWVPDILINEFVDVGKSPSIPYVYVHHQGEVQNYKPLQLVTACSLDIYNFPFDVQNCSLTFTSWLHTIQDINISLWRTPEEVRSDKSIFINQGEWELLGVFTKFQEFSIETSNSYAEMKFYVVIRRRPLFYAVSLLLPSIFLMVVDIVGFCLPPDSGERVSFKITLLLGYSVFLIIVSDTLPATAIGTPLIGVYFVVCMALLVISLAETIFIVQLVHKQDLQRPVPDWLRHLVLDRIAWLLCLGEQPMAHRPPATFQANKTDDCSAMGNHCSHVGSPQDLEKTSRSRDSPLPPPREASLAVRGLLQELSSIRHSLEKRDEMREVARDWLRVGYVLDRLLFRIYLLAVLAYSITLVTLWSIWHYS

[6] = target: Glutamate NMDA receptor; Grin1/Grin2a (Rattus norvegicus) (UniProt P35439+Q00959); assay: Negative allosteric modulation of recombinant rat GluN1/GluN2A expressed in Xenopus laevis oocytes assessed as residual glutamate/glycine-induced current response at 30 uM at -40 mV holding potential by two-electrode voltage clamp method relative to glutamate/glycine

Chain of Glutamate receptor 1 (Rattus norvegicus) (P19490 whole entry): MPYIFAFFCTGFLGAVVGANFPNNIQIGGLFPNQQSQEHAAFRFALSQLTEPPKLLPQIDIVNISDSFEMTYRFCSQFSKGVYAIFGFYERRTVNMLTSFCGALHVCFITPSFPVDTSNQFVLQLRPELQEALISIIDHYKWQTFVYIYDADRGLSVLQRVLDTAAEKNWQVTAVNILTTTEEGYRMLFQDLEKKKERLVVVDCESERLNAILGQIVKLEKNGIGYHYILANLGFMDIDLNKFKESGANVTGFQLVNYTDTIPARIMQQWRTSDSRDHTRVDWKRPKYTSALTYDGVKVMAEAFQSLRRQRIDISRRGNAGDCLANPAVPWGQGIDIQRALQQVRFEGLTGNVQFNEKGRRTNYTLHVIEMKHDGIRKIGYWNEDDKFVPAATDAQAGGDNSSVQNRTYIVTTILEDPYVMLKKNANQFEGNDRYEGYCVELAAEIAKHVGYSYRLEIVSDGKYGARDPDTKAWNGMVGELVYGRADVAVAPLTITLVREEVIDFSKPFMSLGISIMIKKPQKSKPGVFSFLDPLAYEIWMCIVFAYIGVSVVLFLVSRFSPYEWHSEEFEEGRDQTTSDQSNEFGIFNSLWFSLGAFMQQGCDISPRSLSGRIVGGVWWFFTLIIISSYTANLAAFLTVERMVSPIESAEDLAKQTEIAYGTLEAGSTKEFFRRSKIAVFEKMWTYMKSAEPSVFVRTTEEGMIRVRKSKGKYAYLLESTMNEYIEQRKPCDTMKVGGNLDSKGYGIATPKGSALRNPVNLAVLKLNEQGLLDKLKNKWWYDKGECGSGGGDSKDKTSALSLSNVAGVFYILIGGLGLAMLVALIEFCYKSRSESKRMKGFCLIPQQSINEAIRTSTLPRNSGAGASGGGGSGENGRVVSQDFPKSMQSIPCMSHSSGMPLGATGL
Chain of Glutamate receptor 3 (Homo sapiens), P42263 [L513Y] (P42263 whole entry L513Y): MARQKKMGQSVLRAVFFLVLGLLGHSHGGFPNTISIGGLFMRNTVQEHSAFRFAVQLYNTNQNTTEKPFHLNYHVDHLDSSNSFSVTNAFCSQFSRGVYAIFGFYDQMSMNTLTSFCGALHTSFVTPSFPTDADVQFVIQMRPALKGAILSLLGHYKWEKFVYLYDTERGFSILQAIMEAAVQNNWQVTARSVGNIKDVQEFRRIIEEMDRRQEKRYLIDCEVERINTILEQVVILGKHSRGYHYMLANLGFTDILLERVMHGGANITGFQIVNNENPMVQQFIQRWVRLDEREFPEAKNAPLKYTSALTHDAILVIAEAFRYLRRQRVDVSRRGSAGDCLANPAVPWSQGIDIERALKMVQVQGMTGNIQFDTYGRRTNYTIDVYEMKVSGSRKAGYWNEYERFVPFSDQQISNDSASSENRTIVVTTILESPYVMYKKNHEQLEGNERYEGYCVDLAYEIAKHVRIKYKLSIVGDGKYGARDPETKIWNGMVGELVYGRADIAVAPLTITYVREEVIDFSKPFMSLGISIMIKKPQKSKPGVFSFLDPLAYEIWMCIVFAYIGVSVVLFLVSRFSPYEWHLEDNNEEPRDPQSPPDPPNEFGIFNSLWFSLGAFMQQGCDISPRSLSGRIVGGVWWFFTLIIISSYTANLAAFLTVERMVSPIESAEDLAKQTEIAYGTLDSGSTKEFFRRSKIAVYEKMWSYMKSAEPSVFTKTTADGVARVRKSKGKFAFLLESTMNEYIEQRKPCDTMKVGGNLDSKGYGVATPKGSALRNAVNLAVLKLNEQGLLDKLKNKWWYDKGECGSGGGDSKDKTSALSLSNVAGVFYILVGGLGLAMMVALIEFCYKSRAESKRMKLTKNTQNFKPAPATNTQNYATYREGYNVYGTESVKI

CCN(CC)C(=O)Oc1ccc(C(=O)Nc2cccc(CCNS(=O)(=O)c3ccccc3)c2)cc1
residual activity [1]: 9% | inhibition [2]: 24% | inhibition [3]: 79% | inhibition [4]: 86% | inhibition [5]: 20% | residual activity [6]: 85%
